Data set [1] deals with Intestine. The data set can be described thus: Drug uptake in Sprague-Dawley rat intestine at 22 MBq/body, iv administered as bolus coadministered with rifampicin measured after 60 mins by PET analysis. It is filed as ADME, organism-based. The conditions noted are these: in vivo, 1 h. In outline: (§1)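 Rats were anesthetized with 1.5% isoflurane in nitrous oxide/oxygen (7/3). The 11C tracer (approx. 22 MBq per animal) was given as an IV bolus through a tail-vein catheter, followed by a 60 min microPET emission scan. Regions of interest were set on liver, intestine, kidney and urinary bladder. Uptake was decay-corrected to injection time and expressed as % dose/tissue or % dose/mL blood, normalized to injected radioactivity. Rifampicin was infused at 1.5 µmol/min/kg where applied.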

The test system of data set [2] is Liver. In words: Drug uptake in Sprague-Dawley rat liver at 22 MBq/body, iv administered as bolus coadministered with rifampicin measured after 2 mins by PET analysis. Format: ADME, organism-based. The conditions noted are these: in vivo. In outline:
as §1

Data set [3] can be described thus: Drug uptake in Sprague-Dawley rat urinary bladder at 22 MBq/body, iv administered as bolus measured after 60 mins by PET analysis. It is filed as ADME, organism-based. The conditions noted are these: in vivo, 1 h. In outline: as §1
In data set [4] the test system is Intestine. In words: Drug uptake in Sprague-Dawley rat intestine at 22 MBq/body, iv administered as bolus measured after 60 mins by PET analysis. Format: ADME, organism-based. The conditions noted are these: in vivo, 1 h. In outline: as §1
In data set [5] the test system is Liver. The data set can be described thus: Drug uptake in Sprague-Dawley rat liver at 22 MBq/body, iv administered as bolus measured up to 2 mins by PET analysis. The conditions noted are these: in vivo. It is filed as ADME, organism-based. In outline: as §1
The subject of another data set is Kidney. In words: Drug uptake in Sprague-Dawley rat kidney at 22 MBq/body, iv administered as bolus measured up to 2 mins by PET analysis. It is filed as ADME, organism-based. The conditions noted are these: in vivo. In outline: as §1
Data set [6] deals with Blood. The data set can be described thus: Drug metabolism in Mrp2 hereditary-deficient Sprague-Dawley rat blood assessed as radiometabolite formation at 22 MBq, iv administered as bolus within 20 mins by PET analysis. Format: ADME, organism-based. The conditions noted are these: in vivo. In outline: (§2)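 Radiometabolite analysis, run apart from the PET scans. Blood, liver homogenate and bile were mixed with an equal volume of acetonitrile and centrifuged at 12,000 rpm for 2 min at 4 °C. The supernatant was diluted with mobile phase and run on reversed-phase HPLC (10 mM ammonium acetate/acetonitrile gradient, 2.0 mL/min). Detection was UV 254 nm plus a NaI(Tl) positron detector, reading intact tracer against metabolites.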

In data set [7] the test system is Liver. The data set can be described thus: Drug metabolism in Mrp2 hereditary-deficient Sprague-Dawley rat liver assessed as radiometabolite formation at 22 MBq, iv administered as bolus within 20 mins by PET analysis. The conditions noted are these: in vivo. Format: ADME, organism-based. In outline:
as §2

A short description of data set [8]: Drug metabolism in Mrp2 hereditary-deficient Sprague-Dawley rat bile assessed as radiometabolite formation at 22 MBq, iv administered as bolus within 20 mins by PET analysis. Particulars: in vivo; call rule not given here. It is filed as ADME, organism-based. The essentials: as §2
Data set [9] relates to Blood. In words: Drug metabolism in Mrp2 hereditary-deficient Sprague-Dawley rat blood assessed as radiometabolite formation at 22 MBq, iv administered as bolus at 2 mins by PET analysis. Format: ADME, organism-based. The conditions noted are these: in vivo. In outline:
as §2

Data set [10] relates to Blood. The data set can be described thus: Drug uptake in Mrp2 hereditary-deficient Sprague-Dawley rat blood at 22 MBq, iv administered as bolus after 20 mins by PET analysis. Particulars: in vivo. It is filed as ADME, organism-based. In outline:
as §1

For data set [11], the system named is Liver. The data set can be described thus: Drug uptake in Mrp2 hereditary-deficient Sprague-Dawley rat liver at 22 MBq, iv administered as bolus after 20 mins by PET analysis. Format: ADME, organism-based. Particulars: in vivo. The essentials:
as §1

Data set [12] in a line: Drug uptake in Mrp2 hereditary-deficient Sprague-Dawley rat bile at 22 MBq, iv administered as bolus after 20 mins by PET analysis. Format: ADME, organism-based. Particulars: in vivo.
Data set [13] relates to Hepatocyte. The data set can be described thus: Metabolic stability in human hepatocytes. Format: ADME, cell-based.
The test system of data set [14] is Hepatocyte. The data set can be described thus: Metabolic stability in rat hepatocytes. It is filed as ADME, cell-based.

Structures are written as SMILES.

For `C/C(=C\[11CH3])C(=O)O[C@H]1C[C@H](O)C=C2C=C[C@H](C)[C@H](CC[C@@H](O)C[C@@H](O)CC(=O)[O-])[C@H]21.[Na+]`, the Drug uptake result in the data set on Intestine [1] is recorded as “Not Active”; with Liver [2] it was “Not Active”; in data set [3] it was 1.51%; in the data set on Intestine [4] it was 67.9%; with Liver [5], “Active”; with Kidney it was “Active”. The Drug uptake entry (in the data set with Blood [10]; in the data set on Liver [11]; in data set [12]) was “Active” throughout. Further, the Drug metabolism entry (in the data set on Blood [6]; with Liver [7]; in data set [8]; in the data set on Blood [9]) was “Active” throughout. Moreover, the Stability result in the data set on Hepatocyte [13] and with Hepatocyte [14] was “Stable” throughout.
